# Test results reported in ChEMBL document CHEMBL1681666, “Synthesis and in vitro screening of novel N-benzyl aplysinopsin analogs as potential anticancer agents” (2011).
# Tests used:
# Assay type in all cases: functional
# [1] = test system: M14; assay: Anticancer activity against human M14 cells
# In short: (§1)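 NCI 60-cell human tumour panel (leukemia, lung, colon, CNS, melanoma, ovarian, renal, prostate, breast). A first-stage single-dose screen at 10 µM was run. Compounds giving over 60% growth inhibition in at least eight lines went on to a five-dose response. Effect was plotted against log10 molar concentration per line. GI50 is the concentration giving 50% reduction in net protein increase versus control cells. LC50 is the concentration lethal to 50% of cells.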
# [2] = test system: A498; assay: Anticancer activity against human A498 cells; in short: as §1
# [3] = test system: BT-549; assay: Anticancer activity against human BT549 cells; in short: as §1
# [4] = test system: UACC-62; assay: Anticancer activity against human UACC62 cells
# In short: (§2)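 NCI 60-cell-line panel. A single-dose (10 µM) prescreen was run first. Compounds giving over 60% growth inhibition in at least eight lines then went to five-dose response studies. Dose-response curves of effect versus log10 concentration. GI50 is the molar concentration giving a 50% reduction in net protein increase versus control cells. LC50 is the concentration lethal to 50% of cells.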
# [5] = test system: IGROV-1; assay: Anticancer activity against human IGROV1 cells; in short: as §1
# [6] = test system: SF-539; assay: Anticancer activity against human SF539 cells; in short: as §1
# [7] = test system: UO-31; assay: Anticancer activity against human UO31 cells; in short: as §2
# [8] = test system: UACC-257; assay: Anticancer activity against human UACC257 cells; in short: as §2
# [9] = test system: SF-295; assay: Anticancer activity against human SF295 cells; in short: as §1
# [10] = test system: OVCAR-5; assay: Anticancer activity against human OVCAR5 cells; in short: as §1
# [11] = test system: HCT-15; assay: Anticancer activity against human HCT15 cells; in short: as §1
# [12] = test system: SNB-75; assay: Anticancer activity against human SNB75 cells; in short: as §2
# [13] = test system: SK-MEL-2; assay: Anticancer activity against human SK-MEL-2 cells; in short: as §1
# [14] = test system: 786-0; assay: Anticancer activity against human 786-0 cells; in short: as §1
# [15] = test system: SW-620; assay: Anticancer activity against human SW620 cells; in short: as §2
# [16] = test system: OVCAR-3; assay: Anticancer activity against human OVCAR3 cells; in short: as §1
# [17] = test system: NCI-H460; assay: Anticancer activity against human NCI-H460 cells; in short: as §1
# [18] = test system: DU-145; assay: Anticancer activity against human DU145 cells; in short: as §1
# [19] = test system: TK-10; assay: Anticancer activity against human TK10 cells; in short: as §2
# [20] = test system: SF-268; assay: Anticancer activity against human SF268 cells; in short: as §1
# [21] = test system: MDA-MB-468; assay: Anticancer activity against human MDA-MB-468 cells; in short: as §1
# [22] = test system: SNB-19; assay: Anticancer activity against human SNB19 cells; in short: as §1
# [23] = test system: SN12C; assay: Anticancer activity against human SN12C cells; in short: as §1
# [24] = test system: HCC 2998; assay: Anticancer activity against human HCC2998 cells; in short: as §1
# [25] = test system: ACHN; assay: Anticancer activity against human ACHN cells; in short: as §1
# [26] = test system: HCT-116; assay: Anticancer activity against human HCT116 cells; in short: as §1
# [27] = test system: KM12; assay: Anticancer activity against human KM12 cells; in short: as §1
# [28] = test system: NCI-H522; assay: Anticancer activity against human NCI-H522 cells; in short: as §1
# [29] = test system: HT-29; assay: Anticancer activity against human HT-29 cells; in short: as §1
# [30] = test system: NCI-H322M; assay: Anticancer activity against human NCI-H322M cells; in short: as §1
# [31] = test system: T47D; assay: Anticancer activity against human T47D cells; in short: as §2
# [32] = test system: HOP-62; assay: Anticancer activity against human HOP62 cells; in short: as §1
# [33] = test system: U-251; assay: Anticancer activity against human U251 cells; in short: as §2
# [34] = test system: EKVX; assay: Anticancer activity against human EKVX cells; in short: as §1
# [35] = test system: COLO 205; assay: Anticancer activity against human COLO205 cells; in short: as §1
# [36] = test system: SK-MEL-5; assay: Anticancer activity against human SK-MEL-5 cells; in short: as §1
# [37] = test system: SK-OV-3; assay: Anticancer activity against human SKOV3 cells; in short: as §1
# [38] = test system: CCRF-CEM; assay: Anticancer activity against human CCRF-CEM cells; in short: as §1
# [39] = test system: MOLT-4; assay: Anticancer activity against human MOLT4 cells; in short: as §1
# [40] = test system: NCI-H23; assay: Anticancer activity against human NCI-H23 cells; in short: as §1
# [41] = Anticancer activity against human Hs 578T cells; in short: as §1
# [42] = test system: PC-3; assay: Anticancer activity against human PC3 cells; in short: as §1
# [43] = test system: HL-60(TB); assay: Anticancer activity against human HL-60(TB) cells; in short: as §1
# [44] = test system: MCF7; assay: Anticancer activity against human MCF7 cells; in short: as §1
# [45] = test system: Malme-3M; assay: Anticancer activity against human MALME-3M cells; in short: as §1
# [46] = test system: HOP-92; assay: Anticancer activity against human HOP92 cells
# In short: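 NCI 60-cell human tumour panel screen that includes non-small cell lung lines. The first stage used a single 10 µM dose. Compounds reaching more than 60% growth inhibition in at least eight lines went on to five-dose response testing. GI50 and LC50 came from curves of effect against log10 molar concentration. GI50 is the concentration giving a 50% reduction in net protein increase versus control cells.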
# [47] = test system: LOX IMVI; assay: Anticancer activity against human LOXIMVI cells; in short: as §1
# [48] = test system: NCI-H226; assay: Anticancer activity against human NCI-H226 cells; in short: as §1
# [49] = test system: OVCAR-4; assay: Anticancer activity against human OVCAR4 cells; in short: as §1
# [50] = test system: K562; assay: Anticancer activity against human K562 cells; in short: as §1
# [51] = test system: OVCAR-8; assay: Anticancer activity against human OVCAR8 cells; in short: as §1
# [52] = test system: RXF 393; assay: Anticancer activity against human RXF393 cells; in short: as §1
# [53] = test system: SK-MEL-28; assay: Anticancer activity against human SK-MEL-28 cells; in short: as §1
# [54] = test system: MDA-MB-435; assay: Anticancer activity against human MDA-MB-435 cells; in short: as §1
# [55] = test system: MDA-MB-231; assay: Anticancer activity against human MDA-MB-231 cells; in short: as §1
# [56] = Anticancer activity against human NCI/ADR cells; details: NCI/ADR-RES; in short: as §1
# [57] = Anticancer activity against human […] cells; in short: as §1
# [58] = test system: A549; assay: Anticancer activity against human A549 cells; in short: as §1
# [59] = test system: CAKI-1; assay: Anticancer activity against human Caki1 cells; in short: as §1
# [60] = read-out: LC50 (the source's name)
structure (smiles),measurement,setting,value
N=C1NC(=O)/C(=C/c2cn(Cc3ccc(F)cc3)c3ccc(Cl)cc23)S1,GI50,[1],57.2 µM
same,CC50,[1]; [60],> 100 µM
same,GI50,[2],31.5 µM
same,CC50,[2]; [60],> 100 µM
same,GI50,[3],98.8 µM
same,CC50,[3]; [60],> 100 µM
same,GI50,[4],> 100 µM
same,CC50,[4]; [60],> 100 µM
same,GI50,[5],3.02 µM
same,CC50,[5]; [60],> 100 µM
same,GI50,[6],4.4 µM
same,CC50,[6]; [60],> 100 µM
same,GI50,[7],> 100 µM
same,CC50,[7]; [60],> 100 µM
same,GI50,[8],0.013 µM
same,CC50,[8]; [60],0.3 µM
same,GI50,[9],> 100 µM
same,CC50,[9]; [60],> 100 µM
same,GI50,[10],> 100 µM
same,CC50,[10]; [60],> 100 µM
same,GI50,[11],> 100 µM
same,CC50,[11]; [60],> 100 µM
same,GI50,[12],2.47 µM
same,CC50,[12]; [60],> 100 µM
same,GI50,[13],> 100 µM
same,CC50,[13]; [60],> 100 µM
same,GI50,[14],37.4 µM
same,CC50,[14]; [60],> 100 µM
same,GI50,[15],38.3 µM
same,CC50,[15]; [60],> 100 µM
same,GI50,[16],> 100 µM
same,CC50,[16]; [60],30.1 µM
same,GI50,[17],> 100 µM
same,CC50,[17]; [60],> 100 µM
same,GI50,[18],5.24 µM
same,CC50,[18]; [60],> 100 µM
same,GI50,[19],5.64 µM
same,CC50,[19]; [60],> 100 µM
same,GI50,[20],32 µM
same,CC50,[20]; [60],> 100 µM
same,GI50,[21],> 100 µM
same,CC50,[21]; [60],> 100 µM
same,GI50,[22],> 100 µM
same,CC50,[22]; [60],> 100 µM
same,GI50,[23],> 100 µM
same,CC50,[23]; [60],> 100 µM
same,GI50,[24],> 100 µM
same,CC50,[24]; [60],> 100 µM
same,GI50,[25],> 100 µM
same,CC50,[25]; [60],> 100 µM
same,GI50,[26],5.41 µM
same,CC50,[26]; [60],> 100 µM
same,GI50,[27],7.49 µM
same,CC50,[27]; [60],> 100 µM
same,GI50,[28],11 µM
same,CC50,[28]; [60],> 100 µM
same,GI50,[29],20.8 µM
same,CC50,[29]; [60],> 100 µM
same,GI50,[30],71 µM
same,CC50,[30]; [60],> 100 µM
same,GI50,[31],> 100 µM
same,CC50,[31]; [60],> 100 µM
same,GI50,[32],> 100 µM
same,CC50,[32]; [60],> 100 µM
same,GI50,[33],2.94 µM
same,CC50,[33]; [60],> 100 µM
same,GI50,[34],> 100 µM
same,CC50,[34]; [60],> 100 µM
same,GI50,[35],> 100 µM
same,CC50,[35]; [60],> 100 µM
same,GI50,[36],> 100 µM
same,CC50,[36]; [60],> 100 µM
same,GI50,[37],> 100 µM
same,CC50,[37]; [60],> 100 µM
same,GI50,[38],> 100 µM
same,CC50,[38]; [60],> 100 µM
same,GI50,[39],> 100 µM
same,CC50,[39]; [60],> 100 µM
same,GI50,[40],60.1 µM
same,CC50,[40]; [60],> 100 µM
same,GI50,[41],3.67 µM
same,CC50,[41]; [60],> 100 µM
same,GI50,[42],23.6 µM
same,CC50,[42]; [60],> 100 µM
same,GI50,[43],> 100 µM
same,CC50,[43]; [60],> 100 µM
same,GI50,[44],> 100 µM
same,CC50,[44]; [60],> 100 µM
same,GI50,[45],23.5 µM
same,CC50,[45]; [60],> 100 µM
same,GI50,[46],> 100 µM
same,GI50,[47],2.32 µM
same,CC50,[47]; [60],> 100 µM
same,GI50,[48],80.7 µM
same,CC50,[48]; [60],> 100 µM
same,GI50,[49],2.49 µM
same,CC50,[49]; [60],> 100 µM
same,GI50,[50],77.6 µM
same,CC50,[50]; [60],> 100 µM
same,GI50,[51],0.019 µM
same,CC50,[51]; [60],> 100 µM
same,GI50,[52],1.62 µM
same,CC50,[52]; [60],> 100 µM
same,GI50,[53],> 100 µM
same,CC50,[53]; [60],> 100 µM
same,GI50,[54],32.4 µM
same,CC50,[54]; [60],> 100 µM
same,GI50,[55],6.45 µM
same,CC50,[55]; [60],> 100 µM
same,GI50,[56],> 100 µM
same,CC50,[56]; [60],> 100 µM
same,GI50,[57],> 100 µM
same,CC50,[57]; [60],> 100 µM
same,GI50,[58],0.77 µM
same,CC50,[58]; [60],> 100 µM
same,GI50,[59],> 100 µM
same,CC50,[59]; [60],> 100 µM
